The substances below were run on Mus musculus (assay: Compound is tested against sarcoma 180 ascites (S180a) in female CFW mice, and evaluated for the best percent of increase in life span at optimal dose of 40 mg/kg).
Type: functional, organism-based
Parameters: dose 40 mg/kg
Method in brief: (§1)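 Female CFW mice (18-25 g) were inoculated ip with 2×10^6 S180a cells on day 0. Single ip dose in 0.5 mL water on day 1, over 6 dose-doublings up to 320 mg/kg, 6 mice per dose. Controls got water; the cisplatin control got 8 mg/kg in 0.15 M NaCl. Run for twice control MST, with survivors counted dead then. %ILS, ≥50% = active.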
Substance cis[Pt(NH3)2(N1-4-chloropyridine)Cl]Cl has an ILS of 77%.
For cis[Pt(NH3)2(N1-pyridine)Cl]Cl, the ILS was 103%.
cis[Pt(NH3)2(N1-4-methylpyridine)Cl]Cl was tested, and the ILS was 83%.
For cis[Pt(NH3)2(N3-1-methylcytosine)Cl]NO3, the ILS was 73%.

These substances were tested on Mus musculus (assay: Compound is tested against sarcoma 180 ascites (S180a) in female CFW mice, and evaluated for the best percent of increase in life span at optimal dose of 80 mg/kg).
Type: functional, organism-based
Parameters: dose 80 mg/kg
Method in brief: as §1
cis[Pt(NH3)2(N3-2,deoxycytidine)Cl]Cl was tested, and the ILS was 85%.
In the case of cis[Pt(NH3)2(N1-3-hydroxypyridine)Cl]Cl, the ILS is reported as 69%.
Work on cis[Pt(NH3)2(N1-cytisine)Cl]Cl yielded an ILS of 92%.
With “cis[Pt(NH3)2(N7-2,deoxyguanosine)Cl]NO3; H2O” the ILS was 88%.
Substance cis[Pt(NH3)2(N1-4-bromopyridine)Cl]Cl has an ILS of 102%.
In the case of “cis[Pt(NH3)2(N1-methyl isonicotinate)Cl]Cl”, the ILS is reported as 31%.
cis[Pt(NH3)2(N1-pyridine)Cl]Cl gave an ILS of 26%.
Substance “cis[Pt(NH3)2(N1-6-methoxy-3-hydroxy-hydroxypyridine)Cl]Cl H2O” has an ILS of 93%.
[Pt(NH3)2(N1-pyridine)Cl]Cl showed an ILS of 17%.

Each substance was assayed on Mus musculus (assay: Compound is tested against sarcoma 180 ascites (S180a) in female CFW mice, and evaluated for the best percent of increase in life span at optimal dose of 8 mg/kg).
Type: functional, organism-based
Parameters: dose 8 mg/kg
Method in brief: as §1
Work on CISPLATIN yielded an ILS of 81%.

Each substance was assayed on Mus musculus (assay: Compound is tested against sarcoma 180 ascites (S180a) in female CFW mice, and evaluated for the best percent of increase in life span at optimal dose of 160 mg/kg).
Type: functional, organism-based
Parameters: dose 160 mg/kg
Method in brief: as §1
In the case of “cis[Pt(NH3)2(N1-6-methyl-hydroxypyridine)Cl]Cl”, the ILS is reported as 93%.
“cis[Pt(NH3)2(N1-hydroxypyridine)Cl]Cl H2O” was tested, and the ILS was 97%.
For “cis[Pt(NH3)2(N3-1-beta-D-arabinofuranosylcytocin)Cl]NO3.H2O”, the ILS was 51%.
Substance cis[Pt(NH3)2(N7-guanosine)Cl]NO3 has an ILS of 79%.
cis[Pt(NH3)2(N3-5-methylcytosine)Cl]NO3 was tested, and the ILS was 84%.

The substances below were run on Mus musculus (assay: Compound is tested against sarcoma 180 ascites (S180a) in female CFW mice, and evaluated for the best percent of increase in life span at optimal dose of 320 mg/kg).
Type: functional, organism-based
Parameters: dose 320 mg/kg
Method in brief: as §1
Substance cis[Pt(NH3)2(N3-cytidinepyridine)Cl]NO3 has an ILS of 30%.
